Assay results gathered from unrelated publications.
Lines come from different studies, so protocols differ.

SMILES | test system | conditions | Tmax [h]
CC(C)(Sc1ccncc1-c1ccc(C#N)c2ccccc12)C(=O)O | male human, plasma | oral, 20 mg, single dose, fasted, healthy volunteers | 0.5
Oc1cc(O)c2c(c1)O[C@@H](c1ccc(O)c(O)c1)[C@@H](O)C2 | human, plasma | oral, 100 mg, single dose | 1
NS(=O)(=O)NCCNc1nonc1C(=NO)Nc1ccc(F)c(Br)c1 | human, plasma | oral, 500 mg, multiple doses, twice daily, steady state, patients | 2
CC(C)[C@](O)(c1ccc2cc(OC(F)F)c(OC(F)F)cc2c1)c1c[nH]nn1 | female human, plasma | oral, 450 mg, single dose | 1.9
Cc1nc(NC(=O)N2CCC[C@H]2C(N)=O)sc1-c1ccnc(C(C)(C)C(F)(F)F)c1 | human, plasma | oral, 180 mg, patients | 2.46
CS(=O)(=O)CCC#N | human, plasma | oral, 300 mg, single dose, fasted | 1.5
CCc1nc(C(N)=O)c(Nc2ccc(N3CCC(N4CCN(C)CC4)CC3)c(OC)c2)nc1NC1CCOCC1 | human, plasma | oral, 200 mg, multiple doses, patients | 5.92
CCO[C@H]1CCN(Cc2c(OC)cc(C)c3[nH]ccc23)[C@H](c2ccc(C(=O)O)cc2)C1 | human, plasma | oral, 50 mg, multiple doses, twice daily, patients | 2
C#Cc1cccc(Nc2ncnc3cc(OCCOC)c(OCCOC)cc23)c1 | human, plasma | oral, 50 mg, patients | 4
CC(C)(C)N/[N+]([O-])=N/OC1CCN(c2ccc(C#N)cn2)CC1 | male human, plasma | oral, single dose, healthy volunteers | 1 to 2
O=C(Nc1c(Cl)cncc1Cl)c1ccc(OC(F)F)c(OCC2CC2)c1 | human, plasma | oral, 0.375 mg, multiple doses, once daily | 0.75
c1cnc2ccc(Nc3nc(NC4CC4)c4nc[nH]c4n3)cc2c1 | human, plasma | oral, 800 mg/m², patients | 5
COc1ccc([C@@H]2CN(C(=O)[C@@H](O)CO)C[C@@]2(C)[C@@H](C)O)cc1OC1CN(c2ccc(C)cn2)C1 | human, plasma | oral, 1.5 mg, single dose, healthy volunteers | 1
C[C@@H](Nc1cc(F)cc(F)c1)c1cc(C(=O)N(C)C)cc2c(=O)cc(N3CCOCC3)oc12 | human, plasma | oral, 240 mg, single dose, patients | 1.75
C[C@@]1(c2cc(NC(=O)c3ccc(C#N)cn3)ccc2F)C=CSC(N)=N1 | human, plasma | oral, 10 mg, single dose | 0.88
CC(C)n1cc(C#N)c2cc(-n3cc(C(=O)O)cn3)ccc21 | human, plasma | oral, 800 mg, multiple doses, once daily, steady state | 4

SMILES | test system | conditions | Tmax [h]
COc1cc(N2CCC(N3CCN(C)CC3)CC2)ccc1Nc1ncnc(Nc2ccccc2S(=O)(=O)C(C)C)n1 | human, plasma | oral, 200 mg, multiple doses, patients | 2.96
C=CC(=O)N(C)CCOc1c(N)ncnc1-c1cc(F)cc(NC(=O)c2ccc(C3CC3)cc2F)c1C | human, blood | oral, 1.5 mg, single dose, healthy volunteers | 0.5
C#C[C@]1(COP(=O)(O)OP(=O)(O)OP(=O)(O)O)O[C@@H](n2cnc3c(N)nc(F)nc32)C[C@@H]1O | human, plasma | oral, 15 mg, single dose | 6
CC(C)(C)OC[C@@H]1C(=O)NCCN1C(=O)C[C@H](N)Cc1cc(F)c(F)cc1F | male human, plasma | oral, 5 mg, multiple doses, steady state | 2
CC(C)(O)c1ccccc1-c1ccc2[nH]c(/C=C/c3ccc(C(F)(F)F)cc3)nc2c1 | male human, plasma | oral, 60 mg, single dose, fasted | 3.98
CC(=O)Oc1ccccc1C(=O)O | human, plasma | oral, 650 mg, healthy volunteers | 2.5
CCCCOC(=O)N1CCN(C(=O)[C@H](CP(=O)(O)O)NC(=O)c2cc(N3CC[C@H](OC)C3)nc(-c3ccccc3)n2)CC1 | human, plasma | subcutaneous, 16 mg, single dose | 0.733
C=CC(=O)N1CCC(Oc2cc3c(Nc4ccc(Cl)c(Cl)c4F)ncnc3cc2OC)CC1 | human, plasma | oral, 16 mg, single dose, fasted | 1.26
Cn1cc(-c2ccc(S(=O)(=O)[C@@H]3C[C@@H](C(=O)NC4(C#N)CC4)N(C(=O)C4(C(F)(F)F)CC4)C3)c(C(F)(F)F)c2)cn1 | human, plasma | oral, 10 mg, single dose, fasted, healthy volunteers | 4.5
Nc1cc(C(F)(F)F)c(-c2cc(N3CCOCC3)nc(N3CCOCC3)n2)cn1 | human, plasma | oral, 100 mg/day, patients | 1.5
CC(C)n1nc(-c2ccc3oc(N)nc3c2)c2c(N)ncnc21 | human, plasma | oral, 3 mg, multiple doses, once daily, patients | 0.97
Cc1nc(-c2cn3c(n2)-c2ccc(-c4cnn(C(C)(C)C(N)=O)c4)cc2OCC3)n(C(C)C)n1 | human, plasma | oral, 6 mg, patients | 2.05
CCc1nc2c(C)cc(N3CCN(CC(=O)N4CC(O)C4)CC3)cn2c1N(C)c1nc(-c2ccc(F)cc2)c(C#N)s1 | human, plasma | oral, 1500 mg, fed, healthy volunteers | 2
CC(C)[C@H](N)C(=O)NCCCS(=O)(=O)O | human, plasma | oral, 171 mg, multiple doses, twice daily, fasted | 0.5
CO[C@@H]1[C@H](OC(=O)N2CC(CCN3CCOCC3)C2)CC[C@]2(CO2)[C@H]1[C@@]1(C)O[C@@H]1CC=C(C)C | human, plasma | subcutaneous, 1.2 mg, single dose, healthy volunteers | 0.25
